# Calls of active or inactive are those of the source. The calls are words filed in the database; no cut-off is given here.
# Legend:
# [1] = molecular target: CDK8/Cyclin C (Homo sapiens, UniProt P49336); assay: Inhibition of Alexa647 tracer binding to full length recombinant human His-tagged CDK8/cyclin C expressed in Baculovirus expression system preincubated for 20 mins followed by tracer addition and incubated in dark for 60 mins by FRET-based Lanthascreen assay
# [2] = molecular target: T1, Cyclin-dependent kinase 8 (Homo sapiens, UniProt P49336); assay: Inhibition of CDK8 in human 7dF3 cells preincubated for 2 hrs followed by beta-oestradiol addition measured after 24 hrs by luciferase reporter gene assay; format: cell-based
# Target sequence in this assay (P49336 whole entry): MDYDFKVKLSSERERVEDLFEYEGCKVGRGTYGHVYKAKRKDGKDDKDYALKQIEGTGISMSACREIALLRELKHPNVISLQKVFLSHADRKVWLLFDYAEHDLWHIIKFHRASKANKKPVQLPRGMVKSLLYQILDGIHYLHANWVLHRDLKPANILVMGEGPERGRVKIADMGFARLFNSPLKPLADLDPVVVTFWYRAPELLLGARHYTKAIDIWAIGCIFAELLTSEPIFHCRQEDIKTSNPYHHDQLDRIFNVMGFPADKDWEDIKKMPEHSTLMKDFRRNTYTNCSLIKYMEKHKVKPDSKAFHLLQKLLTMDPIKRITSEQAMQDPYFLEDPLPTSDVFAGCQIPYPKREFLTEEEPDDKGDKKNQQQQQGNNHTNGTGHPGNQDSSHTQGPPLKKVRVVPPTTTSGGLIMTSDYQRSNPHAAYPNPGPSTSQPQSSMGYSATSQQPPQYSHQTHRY
# [3] = Intrinsic clearance in human liver microsomes at 1 uM preincubated for 5 mins followed by NADPH addition measured after 5 to 30 mins by LC-MS/MS analysis; format: ADME; details: read-out: CLH
# [4] = Intrinsic clearance in rat liver microsomes at 1 uM preincubated for 5 mins followed by NADPH addition measured after 5 to 30 mins by LC-MS/MS analysis; format: ADME; details: read-out: CLH
# [5] = Intrinsic clearance in mouse liver microsomes at 1 uM preincubated for 5 mins followed by NADPH addition measured after 5 to 30 mins by LC-MS/MS analysis; format: ADME; details: read-out: CLH
# [6] = Apparent permeability from apical to basolateral side in human Caco2 cells at 1 uM after 2 hrs by Transwell assay; format: ADME, cell-based; details: Caco-2
# [7] = Efflux ratio of permeability in human Caco2 cells at 1 uM after 2 hrs by Transwell assay; format: ADME, cell-based; details: Caco-2
# [8] = Kinetic solubility of the compound; format: physicochemical; details: read-out: Kinetic_solubility
# [9] = molecular target: Glycogen synthase kinase-3 alpha (Homo sapiens) (UniProt P49840); assay: Inhibition of GSK-3alpha (unknown origin) at 1 uM relative to control
# [10] = molecular target: T1, Cyclin-dependent kinase 8; assay: Inhibition of CDK8 in human SW620 cells assessed as decrease in STAT1 phosphorylation at Ser727; format: cell-based, SW-620
# Target sequence in this assay (P49336 whole entry): as above
# [11] = molecular target: T1, Cyclin-dependent kinase 8; assay: Inhibition of CDK8 in human LS174T cells expressing beta-catenin mutant assessed as suppression of WNT pathway by luciferase reporter gene assay; format: cell-based
# Target sequence in this assay (P49336 whole entry, looked up, stated change not applied): as the sequence (P49336 whole entry) above
# [12] = molecular target: T1, Cyclin-dependent kinase 8; assay: Inhibition of CDK8 in human COLO205 cells expressing APC mutant assessed as suppression of WNT pathway by luciferase reporter gene assay; format: cell-based; details: colo 205
# Target sequence in this assay (P49336 whole entry, looked up, stated change not applied): as the sequence (P49336 whole entry) above
# [13] = molecular target: T1, Cyclin-dependent kinase 8; assay: Inhibition of CDK8 in human PA1 cells assessed as suppression of WNT3a ligand-induced WNT pathway by luciferase reporter gene assay; format: cell-based, PA-1
# Target sequence in this assay (P49336 whole entry): as above
# [14] = molecular target: Sodium-dependent dopamine transporter (Homo sapiens, UniProt Q01959); assay: Displacement of [3H]BTCP from human recombinant dopamine transporter expressed in CHO cells after 120 mins by scintillation counting method; format: cell-based
# [15] = molecular target: hERG (KCNH2) (Homo sapiens, UniProt Q12809); assay: Inhibition of human ERG at 10 uM relative to control
# [16] = Thermodynamic solubility of the compound in PBS at pH 7.4; format: physicochemical; details: read-out: Therm_solubility
# [17] = Thermodynamic solubility of the compound in FaSSIF at pH 6.5; format: physicochemical; details: read-out: Therm_solubility
# [18] = Thermodynamic solubility of the compound in FeSSIF at pH 5; format: physicochemical; details: read-out: Therm_solubility
# [19] = Inhibition of CYP450 (unknown origin); format: ADME, Homo sapiens
# [20] = Fraction unbound in NMRI mouse plasma at 0.2 mg/kg, iv as bolus dose or 0.5 mg/kg, po via gavage measured over 6 hrs; format: ADME, organism-based
# [21] = Fraction unbound in Wistar rat plasma at 0.2 mg/kg, iv as bolus dose or 0.5 mg/kg, po via gavage measured over 6 hrs; format: ADME, organism-based
# [22] = Fraction unbound in Beagle dog plasma at 0.2 mg/kg, iv as bolus dose or 0.5 mg/kg, po via gavage measured over 48 hrs; format: ADME, organism-based, Canis lupus familiaris
# [23] = Volume of distribution at steady state in NMRI mouse at 0.2 mg/kg, iv as bolus dose or 0.5 mg/kg, po via gavage measured over 6 hrs; format: ADME, organism-based; details: in vivo, read-out: Vdss
# [24] = Volume of distribution at steady state in Beagle dog at 0.2 mg/kg, iv as bolus dose or 0.5 mg/kg, po via gavage measured over 48 hrs; format: ADME, organism-based, Canis lupus familiaris; details: in vivo, read-out: Vdss
# [25] = Volume of distribution at steady state in Wistar rat at 0.2 mg/kg, iv as bolus dose or 0.5 mg/kg, po via gavage measured over 6 hrs; format: ADME, organism-based; details: in vivo, read-out: Vdss
# [26] = Plasma clearance in NMRI mouse at 0.2 mg/kg, iv as bolus dose or 0.5 mg/kg, po via gavage measured over 6 hrs; format: ADME, organism-based
# [27] = Plasma clearance in Wistar rat at 0.2 mg/kg, iv as bolus dose or 0.5 mg/kg, po via gavage measured over 6 hrs; format: ADME, organism-based
# [28] = Plasma clearance in Beagle dog at 0.2 mg/kg, iv as bolus dose or 0.5 mg/kg, po via gavage measured over 48 hrs; format: ADME, organism-based, Canis lupus familiaris
# [29] = Half life in NMRI mouse at 0.2 mg/kg, iv as bolus dose or 0.5 mg/kg, po via gavage; format: ADME, organism-based; details: in vivo
# [30] = Half life in Wistar rat at 0.2 mg/kg, iv as bolus dose or 0.5 mg/kg, po via gavage; format: ADME, organism-based; details: in vivo
# [31] = Half life in Beagle dog at 0.2 mg/kg, iv as bolus dose or 0.5 mg/kg, po via gavage; format: ADME, organism-based, Canis lupus familiaris; details: in vivo
# [32] = Oral bioavailability in NMRI mouse at 0.5 mg/kg via gavage measured over 6 hrs measured over 6 hrs; format: ADME, organism-based; details: in vivo
# [33] = Oral bioavailability in Wistar rat at 0.5 mg/kg via gavage measured over 6 hrs; format: ADME, organism-based; details: in vivo
# [34] = Oral bioavailability in Beagle dog at 0.5 mg/kg via gavage measured over 48 hrs; format: ADME, organism-based, Canis lupus familiaris; details: in vivo
# [35] = Plasma clearance in NMRI mouse at 0.2 mg/kg, iv as bolus dose or 0.5 mg/kg, po via gavage measured over 6 hrs relative to hepatic blood flow; format: ADME, organism-based, Liver; details: in vivo
# [36] = Plasma clearance in Wistar rat at 0.2 mg/kg, iv as bolus dose or 0.5 mg/kg, po via gavage measured over 6 hrs relative to hepatic blood flow; format: ADME, organism-based, Liver; details: in vivo
# [37] = Plasma clearance in Beagle dog at 0.2 mg/kg, iv as bolus dose or 0.5 mg/kg, po via gavage measured over 48 hrs relative to hepatic blood flow; format: ADME, organism-based, Canis lupus familiaris, Liver; details: in vivo
# [38] = Antitumor activity against human SW620 cells xenografted in NCr athymic mouse assessed as tumor growth inhibition at 50 mg/kg, po bid administered for 16 days relative to control; format: functional, SW-620
# Method in brief: (§1)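 Female NCr athymic mice bearing SW620 human colorectal carcinoma xenografts were dosed orally for 16 days. Growth inhibition was expressed as T/C ratio based on final tumor weights versus vehicle controls.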
# [39] = Antitumor activity against human SW620 cells xenografted in NCr athymic mouse assessed as tumor growth inhibition at 100 mg/kg, po qd administered for 16 days relative to control; format: functional, SW-620; method in brief: as §1
# [40] = test system: Mus musculus; assay: Toxicity in NCr athymic mouse xenografted with human SW620 cells assessed as drug tolerance at 50 mg/kg, po bid administered for 16 days; format: organism-based, SW-620; details: in vivo, 384 h
# Method in brief: (§2)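 Female NCr athymic mice bearing SW620 colorectal xenografts received oral treatment for 16 days. Body weights were recorded and expressed as % of day 0 values.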
# [41] = test system: Mus musculus; assay: Toxicity in NCr athymic mouse xenografted with human SW620 cells assessed as drug tolerance at 100 mg/kg, po qd administered for 16 days; format: organism-based, SW-620; details: in vivo, 384 h; method in brief: as §2
# [42] = test system: Mus musculus; assay: Toxicity in NCr athymic mouse xenografted with human SW620 cells assessed as effect on body weight at 100 mg/kg, po qd administered for 16 days; format: organism-based, SW-620; details: in vivo, 384 h; method in brief: as §2
# [43] = test system: Mus musculus; assay: Toxicity in NCr athymic mouse xenografted with human SW620 cells assessed as body weight loss at 50 mg/kg, po bid administered for 16 days; format: organism-based, SW-620; details: in vivo, 384 h; method in brief: as §2
# [44] = test system: Mus musculus; assay: In vivo inhibition of CDK8-mediated STAT1 phosphorylation at Ser727 in human SW620 cells xenografted in NCr athymic mouse at 100 mg/kg, po qd administered for 16 days measured 2 to 24 hrs post last dose by immunoassay; format: functional, organism-based; details: SW-620
# Method in brief: (§3)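 SW620 xenografts in female NCr athymic mice were dosed orally for 16 days. Phospho-STAT1 Ser727 was measured by Luminex immunoassay, normalized to total STAT1 and expressed as % of vehicle controls at each time point (2 h to 24 h after dosing).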
# [45] = test system: Mus musculus; assay: In vivo inhibition of CDK8-mediated STAT1 phosphorylation at Ser727 in human SW620 cells xenografted in NCr athymic mouse at 50 mg/kg, po bid administered for 16 days measured 2 to 24 hrs post last dose by immunoassay; format: functional, organism-based; details: SW-620; method in brief: as §3
# hERG (KCNH2), sequence (Q12809 whole entry): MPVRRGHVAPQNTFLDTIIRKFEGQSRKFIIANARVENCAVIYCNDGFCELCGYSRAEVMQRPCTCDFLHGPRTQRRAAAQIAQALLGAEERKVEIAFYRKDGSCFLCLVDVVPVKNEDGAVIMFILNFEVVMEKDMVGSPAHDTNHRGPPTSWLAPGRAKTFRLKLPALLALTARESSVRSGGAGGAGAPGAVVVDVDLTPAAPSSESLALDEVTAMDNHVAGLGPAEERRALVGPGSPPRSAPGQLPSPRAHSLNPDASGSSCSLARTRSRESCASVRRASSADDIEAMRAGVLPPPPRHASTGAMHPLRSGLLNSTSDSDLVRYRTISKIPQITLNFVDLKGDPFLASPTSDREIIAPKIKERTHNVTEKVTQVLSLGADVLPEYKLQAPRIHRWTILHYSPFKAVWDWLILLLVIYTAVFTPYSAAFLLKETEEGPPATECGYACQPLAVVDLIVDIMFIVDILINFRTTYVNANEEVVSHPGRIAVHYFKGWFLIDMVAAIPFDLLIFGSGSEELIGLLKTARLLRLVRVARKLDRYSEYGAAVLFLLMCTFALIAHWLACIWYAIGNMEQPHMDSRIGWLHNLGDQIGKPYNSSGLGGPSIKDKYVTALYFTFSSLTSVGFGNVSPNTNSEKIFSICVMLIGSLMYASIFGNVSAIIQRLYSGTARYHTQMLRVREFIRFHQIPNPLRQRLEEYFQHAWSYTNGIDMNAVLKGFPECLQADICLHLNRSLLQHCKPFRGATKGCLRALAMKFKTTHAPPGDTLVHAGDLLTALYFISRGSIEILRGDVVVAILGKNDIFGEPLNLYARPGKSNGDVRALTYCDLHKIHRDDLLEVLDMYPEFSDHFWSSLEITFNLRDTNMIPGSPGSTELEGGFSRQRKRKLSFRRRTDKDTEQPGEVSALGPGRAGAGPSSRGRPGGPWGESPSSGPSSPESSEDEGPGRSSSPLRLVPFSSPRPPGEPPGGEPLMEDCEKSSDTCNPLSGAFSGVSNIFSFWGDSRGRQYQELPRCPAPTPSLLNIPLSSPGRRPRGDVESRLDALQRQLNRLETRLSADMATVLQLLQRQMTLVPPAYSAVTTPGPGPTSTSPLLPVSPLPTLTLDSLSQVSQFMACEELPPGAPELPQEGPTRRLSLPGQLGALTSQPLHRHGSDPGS
# CDK8/Cyclin C, sequence (P49336 whole entry): as the sequence (P49336 whole entry) above
# CDK8/Cyclin C, sequence (P24863 whole entry, further chain): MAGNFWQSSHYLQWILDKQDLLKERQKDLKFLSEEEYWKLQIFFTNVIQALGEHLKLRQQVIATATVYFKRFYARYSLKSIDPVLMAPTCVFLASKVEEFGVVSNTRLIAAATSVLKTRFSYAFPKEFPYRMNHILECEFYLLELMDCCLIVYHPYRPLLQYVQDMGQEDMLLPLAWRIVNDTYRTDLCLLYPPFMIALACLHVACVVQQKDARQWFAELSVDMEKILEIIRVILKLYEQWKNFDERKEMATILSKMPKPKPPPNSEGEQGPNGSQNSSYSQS
# Sodium-dependent dopamine transporter, sequence (Q01959 whole entry): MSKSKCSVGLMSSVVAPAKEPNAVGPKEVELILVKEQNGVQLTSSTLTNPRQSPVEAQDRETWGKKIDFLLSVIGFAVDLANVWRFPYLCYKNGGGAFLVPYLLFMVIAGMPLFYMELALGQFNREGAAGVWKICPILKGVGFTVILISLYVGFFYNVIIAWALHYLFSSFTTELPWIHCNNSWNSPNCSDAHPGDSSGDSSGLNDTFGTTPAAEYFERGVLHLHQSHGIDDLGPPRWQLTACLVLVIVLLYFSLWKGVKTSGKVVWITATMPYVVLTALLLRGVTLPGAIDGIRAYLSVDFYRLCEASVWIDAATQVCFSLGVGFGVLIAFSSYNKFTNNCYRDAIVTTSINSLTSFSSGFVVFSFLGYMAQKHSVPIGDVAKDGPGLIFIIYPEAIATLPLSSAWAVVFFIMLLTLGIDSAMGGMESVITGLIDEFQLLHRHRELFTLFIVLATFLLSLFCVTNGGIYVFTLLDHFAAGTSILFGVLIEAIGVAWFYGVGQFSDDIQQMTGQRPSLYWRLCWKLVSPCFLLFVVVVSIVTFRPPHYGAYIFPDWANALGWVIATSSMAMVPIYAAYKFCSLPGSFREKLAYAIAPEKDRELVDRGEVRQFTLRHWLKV
# Glycogen synthase kinase-3 alpha (Homo sapiens), sequence (P49840 2-483 limits assumed): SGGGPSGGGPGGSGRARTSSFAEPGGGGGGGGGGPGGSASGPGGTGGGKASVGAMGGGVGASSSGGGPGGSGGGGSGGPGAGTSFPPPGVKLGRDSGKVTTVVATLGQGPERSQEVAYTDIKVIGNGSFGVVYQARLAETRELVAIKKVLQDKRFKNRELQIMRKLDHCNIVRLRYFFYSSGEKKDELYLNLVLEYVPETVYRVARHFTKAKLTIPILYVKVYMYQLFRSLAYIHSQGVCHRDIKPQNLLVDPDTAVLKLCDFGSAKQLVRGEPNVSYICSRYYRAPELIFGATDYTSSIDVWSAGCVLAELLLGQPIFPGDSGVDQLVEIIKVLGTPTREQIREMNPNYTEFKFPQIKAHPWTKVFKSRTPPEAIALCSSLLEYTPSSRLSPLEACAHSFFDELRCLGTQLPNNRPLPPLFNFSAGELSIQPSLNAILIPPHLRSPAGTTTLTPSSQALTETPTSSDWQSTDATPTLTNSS
compound,measurement,setting,value
Cc1n[nH]c2ncc(C(=O)N3CCC[C@H]3c3ccc(Cl)cc3)cc12,IC50,[1],2.6 nM
same,IC50,[2],6.5 nM
same,microsomal CLint at 1 µM,[3],45 µL/min/mg
same,microsomal CLint at 1 µM,[4],< 10 µL/min/mg
same,microsomal CLint at 1 µM,[5],< 10 µL/min/mg
same,"Papp A→B at 2 h, 1 µM",[6],44 ×10⁻⁶ cm/s
same,"efflux ratio at 2 h, 1 µM",[7],1.5
same,solubility kinetic,[8],> 200 µM
same,inhibition,[9],> 50%
same,IC50,[10],8 nM
same,IC50,[11],32 nM
same,IC50,[12],9 nM
same,IC50,[13],52 nM
same,IC50,[14],8500 nM
same,inhibition at 10 µM,[15],18%
same,solubility thermodynamic,[16],399 µg/mL
same,solubility thermodynamic,[17],628 µg/mL
same,solubility thermodynamic,[18],836 µg/mL
same,IC50,[19],> 20000 nM
same,fraction unbound at 6 h,[20],0.13
same,fraction unbound at 6 h,[21],0.19
same,fraction unbound at 48 h,[22],0.5
same,Vd,[23],0.59 L/kg
same,Vd,[24],1.47 L/kg
same,Vd,[25],1.62 L/kg
same,clearance,[26],22.8 mL/min/kg
same,clearance,[27],25 mL/min/kg
same,clearance,[28],22.5 mL/min/kg
same,half-life,[29],27 min
same,half-life,[30],51.6 min
same,half-life,[31],49.8 min
same,bioavailability,[32],25%
same,bioavailability,[33],66%
same,bioavailability,[34],39%
same,CL,[35],22.5%
same,CL,[36],34.6%
same,CL,[37],53.8%
same,T/C,[38],49%
same,T/C,[39],57%
same,Activity,[40],Non-Toxic
same,Activity,[41],Non-Toxic
same,Activity,[42],Non-Toxic
same,Activity,[43],Non-Toxic
same,inhibition,[44],Active
same,inhibition,[45],Active
